Measured values as given in ChEMBL document CHEMBL1159017, “Akuammine and dihydroakuammine, two indolomonoterpene alkaloids displaying affinity for opioid receptors” (J Nat Prod, 1992).

Experiments:
Mu-type opioid receptor = Mu-type opioid receptor (Rattus norvegicus, UniProt P33535); test: Displacement of [3H]DAMGO from mu opioid receptor in rat central nervous system membrane; format: tissue-based
Summary of the method: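 Rat CNS membranes incubated with 1 nM [3H]-DAGO for 60 min at 20°. Bound and free radioligand separated by rapid filtration, then beta-scintillation counting. Specific binding defined with 10^-5 M unlabelled DAGO (>70%). IC50 (molar concentration giving half-maximal displacement) calculated from displacement curves.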

[1] = biological target: Delta-type opioid receptor (Rattus norvegicus, UniProt P33533); test: Displacement of [3H]pCl-DPDP from delta opioid receptor in rat central nervous system membrane; format: tissue-based
Delta-type opioid receptor, sequence (P33533 whole entry): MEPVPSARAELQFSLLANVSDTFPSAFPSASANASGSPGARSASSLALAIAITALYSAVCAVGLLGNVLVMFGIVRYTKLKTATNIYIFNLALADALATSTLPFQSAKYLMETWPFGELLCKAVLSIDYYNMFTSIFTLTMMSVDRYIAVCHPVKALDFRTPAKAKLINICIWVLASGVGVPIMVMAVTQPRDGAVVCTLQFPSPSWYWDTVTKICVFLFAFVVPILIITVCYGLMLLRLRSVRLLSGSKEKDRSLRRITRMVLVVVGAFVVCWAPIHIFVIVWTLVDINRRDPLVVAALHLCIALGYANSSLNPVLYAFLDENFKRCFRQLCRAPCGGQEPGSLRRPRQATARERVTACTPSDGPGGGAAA
Summary of the method: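 Rat CNS membranes incubated with 1 nM [3H]-pCl-DPDP-enkephalin for 270 min at 20°. Bound and free ligand separated by rapid filtration; radioactivity counted by beta scintillation. Nonspecific binding set with 10^-5 M unlabelled DPDP-enkephalin (specific >70%). IC50 (half-maximal displacement, molar) obtained from displacement curves.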

[2] = Displacement of [3H]U69593 from kappa opioid receptor in guinea pig cerebellum membrane; format: cell membranes, Cavia porcellus
Summary of the method: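 Guinea pig cerebellum homogenate incubated with 1.5 nM [3H]-U 69593 for 60 min at 20°. Rapid filtration, then beta-scintillation counting. Specific binding defined with 10^-5 M U50488H (>70%). IC50, the molar concentration giving half-maximal displacement, derived from displacement curves.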

Mu-type opioid receptor, sequence (P33535 whole entry): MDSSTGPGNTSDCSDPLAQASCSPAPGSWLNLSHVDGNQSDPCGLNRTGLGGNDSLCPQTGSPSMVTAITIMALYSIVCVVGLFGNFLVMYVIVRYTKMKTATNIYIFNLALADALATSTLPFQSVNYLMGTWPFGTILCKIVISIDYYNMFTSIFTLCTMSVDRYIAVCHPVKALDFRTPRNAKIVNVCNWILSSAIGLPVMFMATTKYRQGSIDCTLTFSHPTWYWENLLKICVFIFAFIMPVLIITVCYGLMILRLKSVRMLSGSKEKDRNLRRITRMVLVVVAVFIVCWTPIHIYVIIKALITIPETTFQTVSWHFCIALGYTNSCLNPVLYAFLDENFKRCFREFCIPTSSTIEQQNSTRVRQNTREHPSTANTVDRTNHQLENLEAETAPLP

SMILES	IC50 (Mu-type opioid receptor) [µM]	IC50 [1] [µM]	IC50 [2] [µM]
C/C=C1/CN2CC[C@@]34c5cc(O)ccc5N(C)[C@@]23CC[C@H]1[C@@]4(CO)C(=O)OC [DIHYDROAKUAMMINE]	6	> 100	20
CN1CC[C@@]2(C)c3cc(O)ccc3N(C)[C@@H]12	0.3	10	0.3
C/C=C1/CN2CC[C@@]34c5cc(O)ccc5N(C)[C@]35OC[C@@]4(C(=O)OC)[C@@H]1C[C@H]25 [AKUAMMINE]	–	20	4
